Bioassay records deposited in PubChem BioAssay by Broad Institute.
CaV13 ICDI inh: Primary screen for inhibitors of IQ motif and Ca2+-dependent inactivation inhibitor domain binding in CACNA1D, Förster resonance energy transfer in living cells, …; 340,000 tested, 0.098% active; HEK cells, CFP/YFP FRET ICDI-IQ, plate reader, 10 min; percent FRET-ratio fall versus neutral wells; inhibition, % at 12.3 µM;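 active = mean replicate inhibition of at least 30% and at least 1% of replicates passing that level; inconclusive = only one of the two criteria is met; inactive = neither criterion is met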;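 also: 0% = median of the neutral control wells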
AF4-AF9 inh: blocks AF4 peptide binding to human AF9 | P42568 | AlphaScreen, biotin-AF4 peptide binding to FLAG-AF9 | inhibition, % at 10 µM | 350,000 tested, 0.47% active | AID 651704;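 active = every replicate reaching a set inhibition limit, whatever the replicate mean, cut at about 25% in these data; inconclusive = mean inhibition reaches that limit but some replicates miss it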;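 also: 0% = plate neutral control median and 100% = total signal loss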
DENV2 CPE rescue: protects cells from dengue virus 2 cytopathic effect; 350,000 tested, 1.7% active; CPE inhibition, % at 9.99 µM; DENV2-infected cells, cytopathic effect rescue, plate reader; in the data active = CPE inhibition above about 20%, passing the limit was not always enough; inconclusive = no clear call, values can overlap the other calls; tested in BHK-21 cells;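 also: 0% = median of neutral control wells and 100% = median of positive control wells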
SIRT5 block: sirtuin-5 (human) deacylase inhibition; Q9NXA8; Purified SirT5, succinyl-peptide AMC, trypsin-coupled fluorescence; inhibition, % at 15 µM; 330,000 tested, 1.1% active; in the data active = inhibition above about 15%; inconclusive = no clear call, values can overlap the other calls
Target sequence (Q9NXA8 whole entry, looked up): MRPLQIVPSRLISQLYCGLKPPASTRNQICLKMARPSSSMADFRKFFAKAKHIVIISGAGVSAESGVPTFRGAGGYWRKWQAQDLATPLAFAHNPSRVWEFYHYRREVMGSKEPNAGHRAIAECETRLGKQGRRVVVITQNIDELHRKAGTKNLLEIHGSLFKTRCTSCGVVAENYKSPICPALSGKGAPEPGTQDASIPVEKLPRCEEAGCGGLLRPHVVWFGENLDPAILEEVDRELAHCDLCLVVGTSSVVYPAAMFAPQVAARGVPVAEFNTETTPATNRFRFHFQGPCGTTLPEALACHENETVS
S100A4 MyoIIA: inhibitors of human S100A4 binding to myosin IIA peptide; P26447; S100A4/TAMRA-MyoIIA peptide fluorescence polarization; inhibition, % at 10.7 µM; 360,000 tested, 0.14% active;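 active = mean inhibition of at least 70% across replicates, with every replicate also reaching that level; inconclusive = mean inhibition reaches 70% but some replicates fall short; inactive = mean inhibition below 70%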
Target sequence (P26447 whole entry, looked up): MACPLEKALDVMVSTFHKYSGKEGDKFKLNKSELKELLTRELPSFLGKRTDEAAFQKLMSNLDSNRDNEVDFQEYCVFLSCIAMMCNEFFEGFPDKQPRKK
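incubation = readout 5 min after mixing, signal stable up to 60 min | system = S100A4 monomer protein | buffer or medium = HEPES pH 7.2 with CaCl2, KCl, NaCl, DTT, Triton | benchmarks = neutral control DMSO, positive control TFP | also added = fluorescent myosin IIA peptide, 5 nM | compound dosing = one concentration per compound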
* = called active by the depositor. An excerpt weighted towards active compounds, which were near 2.7% of everything screened.

COc1ccc(OC)c(-c2nnc3n2N=C(c2ccc(OC)c(OC)c2)CS3)c1 was read as CaV13 ICDI inh -7, AF4-AF9 inh -1, DENV2 CPE rescue 31*, SIRT5 block 3 and S100A4 MyoIIA 3.
Screening CCC(=O)N1C[C@@H](C)[C@@H](OC)CN(C)C(=O)c2cc(NC(=O)C3CCCCC3)ccc2OC[C@H]1C returned AF4-AF9 inh 0, DENV2 CPE rescue 6, SIRT5 block -2 and S100A4 MyoIIA -6.
Screening O=C(C[C@H]1CC[C@H]2[C@@H](COC[C@H](O)CN2Cc2ccc(Cl)cc2)O1)NCCc1ccccc1 returned AF4-AF9 inh 0, DENV2 CPE rescue 1, SIRT5 block -1 and S100A4 MyoIIA -5.
For COc1cccc(CN(C)CCCn2ccc(NC(=O)OCc3ccccc3)nc2=O)c1 the results were CaV13 ICDI inh -6, AF4-AF9 inh 7, DENV2 CPE rescue -5, SIRT5 block -1 and S100A4 MyoIIA 4.
For CCC(=O)Nc1ccc2c(c1)C(=O)N(C)C[C@@H](OC)[C@H](C)CN(CCC(F)(F)F)[C@@H](C)CO2 the results were AF4-AF9 inh 0, DENV2 CPE rescue 9, SIRT5 block 2 and S100A4 MyoIIA -5.
`CCc1cccc(NC(=O)CCCN2C(=O)NC(C)(C)C2=O)c1` gave CaV13 ICDI inh -6, AF4-AF9 inh -1, DENV2 CPE rescue -1, SIRT5 block -1 and S100A4 MyoIIA -7.
Cc1noc(C)c1S(=O)(=O)Nc1ccc2c(c1)C(=O)N([C@H](C)CO)C[C@H](C)[C@H](CN(C)C(=O)C1CCCCC1)OCCCC[C@@H](C)O2 was read as AF4-AF9 inh 2, DENV2 CPE rescue 47*, SIRT5 block 3 and S100A4 MyoIIA -9.
C[C@@H]1CN([C@@H](C)CO)C(=O)c2cc(NS(=O)(=O)c3ccc(F)cc3)ccc2O[C@@H](C)CCCCO[C@H]1CN(C)Cc1ccc(C(F)(F)F)cc1 was read as AF4-AF9 inh -2, DENV2 CPE rescue 0, SIRT5 block 28* and S100A4 MyoIIA -7.
For C[C@H](CO)N1C[C@H](C)[C@@H](CN(C)S(=O)(=O)c2cn(C)cn2)Oc2ccc(NC(=O)Nc3cccc4ccccc34)cc2CC1=O the results were AF4-AF9 inh -13, DENV2 CPE rescue 86*, SIRT5 block 6 and S100A4 MyoIIA -3.
For COc1ccc(OC)c(NC2=C(Cl)C(=O)N(Cc3ccccc3)C2=O)c1 the results were CaV13 ICDI inh -3, AF4-AF9 inh 27*, DENV2 CPE rescue -2, SIRT5 block -2 and S100A4 MyoIIA -4.
Screening C[C@@H]1CN([C@@H](C)CO)C(=O)c2cc(NC(=O)CCC(F)(F)F)ccc2O[C@@H]1CN(C)Cc1ccc(C(=O)Nc2ccccc2N)cc1 returned AF4-AF9 inh 0, DENV2 CPE rescue 18 and S100A4 MyoIIA -1.
C=C(C)COc1ccc(-c2nc(N)ncc2-c2ccc(OC)cc2)c(O)c1 was read as CaV13 ICDI inh -5, AF4-AF9 inh 28* and S100A4 MyoIIA -1.
Screening CC(OC(=O)CC1CCCCC1)C(=O)Nc1ccc(F)cc1 (configuration not stated) returned CaV13 ICDI inh -16, AF4-AF9 inh 6, DENV2 CPE rescue -4, SIRT5 block 21* and S100A4 MyoIIA -11.
`CS(=O)(=O)N1[C@H](CO)[C@H](c2ccccc2)C12CN(C(=O)c1ccccc1F)C2` gave AF4-AF9 inh -1, DENV2 CPE rescue 3, SIRT5 block -4 and S100A4 MyoIIA 8.
CCN(CC(=O)Nc1ccccc1C(F)(F)F)C(=O)c1ccc2c(c1)NC(=O)C(C)S2 (configuration not stated) was read as CaV13 ICDI inh -12, AF4-AF9 inh 2, DENV2 CPE rescue inconclusive and S100A4 MyoIIA 2.
Screening CC[C@@]1(C(=O)OC)N[C@H](CN(C)C(=O)NC(C)C)[C@@H]2C(=O)N(Cc3ccccc3)C(=O)[C@@H]21 returned CaV13 ICDI inh -5, AF4-AF9 inh -3, DENV2 CPE rescue 7, SIRT5 block -2 and S100A4 MyoIIA 8.
`O=C(Nc1cccc(C(=O)O)c1)/C(=C\c1ccco1)NC(=O)c1ccccc1Cl` gave CaV13 ICDI inh -3, AF4-AF9 inh -7, DENV2 CPE rescue -5, SIRT5 block 3 and S100A4 MyoIIA -7.
